# Assay outcomes (PubChem BioAssay)
# Shown are actives, neighbours in structure and some others; about 2.1% of the full set was active somewhere.
# CHRM1 agonist – human M1 muscarinic receptor agonists, primary screen, Fluo-8 calcium fluorescence, CHO-K1 cells, HTS. 360,000 tested, 0.33% active. AID 588814, 2011. CHO-K1 hM1, agonist mode; 0% DMSO, 100% acetylcholine EC100. activation, % at 3 µM. Muscarinic acetylcholine receptor M1 (Homo sapiens), P11229;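 active = activation above the run's mean compound activation plus 3 SD, cut at about 16% in these data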;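 note: peak over basal fluorescence ratio within a 140 s kinetic read after compound addition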
# M1 antag – human M1 muscarinic receptor antagonists, primary screen, CHO-K1 cells, Fluo-8 calcium fluorescence, 1536-well; CHO-K1 hM1, ACh EC80 antagonist; inhibition, % at 3 µM; 360,000 tested, 1.3% active; AID 588852, 2011;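 active = percent inhibition above its own plate's cutoff, namely the mean of that plate's compound wells plus 3 SD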;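 note: peak over basal fluorescence ratio during 140 s after agonist addition; 0% = ACh EC80 plus DMSO and 100% = DMSO alone without agonist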
# M5 antag – human M5 muscarinic receptor antagonists, primary screen, CHO cells, Fluo-8 calcium fluorescence; CHO-hM5 cells, ACh EC80; Muscarinic acetylcholine receptor M5 (Homo sapiens), P08912; 360,000 tested, 0.59% active; inhibition, % at 3 µM;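 active = inhibition above a per-plate cutoff, the mean of that plate's test compounds plus 3 SD, cut at about 27% in these data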;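 note: 0% = acetylcholine EC80 with DMSO and 100% = DMSO without agonist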
# Target sequence (P08912 whole entry, looked up): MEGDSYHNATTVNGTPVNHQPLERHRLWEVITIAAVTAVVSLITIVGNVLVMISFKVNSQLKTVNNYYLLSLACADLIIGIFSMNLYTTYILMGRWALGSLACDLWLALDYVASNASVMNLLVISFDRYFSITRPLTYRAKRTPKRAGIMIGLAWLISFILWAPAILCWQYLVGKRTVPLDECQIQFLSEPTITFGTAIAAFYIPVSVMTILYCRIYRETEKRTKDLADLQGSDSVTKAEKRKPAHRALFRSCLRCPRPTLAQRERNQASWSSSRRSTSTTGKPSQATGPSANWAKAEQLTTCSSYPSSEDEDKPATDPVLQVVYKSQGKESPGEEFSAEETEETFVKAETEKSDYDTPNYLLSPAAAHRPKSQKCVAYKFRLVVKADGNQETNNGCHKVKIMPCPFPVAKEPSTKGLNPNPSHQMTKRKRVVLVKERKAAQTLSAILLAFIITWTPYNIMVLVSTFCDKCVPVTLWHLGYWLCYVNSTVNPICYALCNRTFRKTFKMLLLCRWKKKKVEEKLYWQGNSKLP
# M5 PAM – human M5 muscarinic receptor positive allosteric modulators, primary screen, CHO-K1 cells, Fluo-8 calcium fluorescence; CHO-K1 hM5, ACh EC20 PAM; 0% = ACh EC20, 100% = ACh EC100; activation, % at 3 µM; AID 624038, 2012; 360,000 tested, 0.3% active;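 active = activation above the run cutoff, the mean activation of all test compounds plus 3 SD, cut at about 18% in these data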
#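 Measured by: Fluo-8 calcium fluorescence; material: human M5 receptor in CHO-K1 cells; schedule: Post-acetylcholine fluorescence recording 140 s; benchmarks: low control EC20 acetylcholine (0%), high control EC100 acetylcholine (100%); read-out: Max/basal fluorescence ratio as % of EC20–EC100 ACh window; compound: single dose, 3 µM nominal final test concentration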
# CHRM5 agonist – human M5 muscarinic receptor agonists, primary screen, CHO-K1 cells, Fluo-8 calcium fluorescence | CHO-K1 hM5 cells; 0% DMSO wells, 100% maximal acetylcholine response | Muscarinic acetylcholine receptor M5 (Homo sapiens), P08912 | activation, % at 3 µM | 360,000 tested, 0.19% active | AID 624037, 2012;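 active = activation above the run's mean over test compounds plus 3 SD, cut at about 23% in these data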;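 note: signal is peak over basal fluorescence ratio across the kinetic read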
# CHRM1 PAM – human M1 muscarinic receptor positive allosteric modulators, primary screen, CHO-K1 cells, Fluo-8 calcium fluorescence, 1536-well | Muscarinic acetylcholine receptor M1 (Homo sapiens), P11229 | CHO-K1 hM1, ACh EC20; 0% = ACh EC20, 100% = maximal ACh | activation, % at 3 µM | 360,000 tested, 0.088% active | AID 588819, 2011; in the data active = activation above about 19%, passing the limit was not always enough
# * hit, by the source's call.
SMILES,CHRM1 agonist,M1 antag,M5 antag,M5 PAM,CHRM5 agonist,CHRM1 PAM
CS(=O)(=O)N1CCN(c2ccccc2NC(=S)NC(=O)c2cccs2)CC1,-3,-3,3,-6,-1,10
COC(=O)c1ccc(-c2noc(CN(Cc3nccn3C)C(C)C)n2)cc1,-15,2,5,-4,-10,-10
COc1ccc(C2N(c3ccccc3)C(=S)N3CCCN23)cc1 (configuration not stated),-9,32,8,-11,-6,-22
CCn1nc(C)c(CCC(=O)O)c1C,-1,-2,12,8,2,1
Cc1ncc(CN2CCCC(CCC(=O)NCc3ccc(F)c(F)c3)C2)s1 (configuration not stated),-13,-2,-9,0,-10,-3
COC(=O)C1CCN(C(=O)CN(C)Cc2ccc(C(C)(C)C)cc2)CC1,-11,34*,3,-8,-6,-25
COc1ccc(C(=O)N/C(=C\c2cn(C)c3ccccc23)C(=O)OCCN(C)C)cc1,-5,-11,0,6,2,7
CC(C)c1nnc(NC(=O)CCC(=O)N2CCN(C3CCCCC3)CC2)s1,22*,9,1,-4,-2,-12
COc1cc2c3c(c1)C(C)=CC(C)(C)N3C(=O)C2=O,-5,0,8,-5,36*,3
CCOC(=O)/C=c1/s/c(=C/c2ccc3cc(OC)ccc3c2)c(=O)n1CC(=O)NCc1ccc2c(c1)OCO2,1,-13,38*,-6,39*,11
N#Cc1cccc(NC(=O)COc2ccc(-n3ccnc3)cc2)c1,-2,0,40*,-17,0,-7
CC1CCC(C(C)C)C(OC(=O)C[n+]2cc(-c3ccc(Cl)cc3)n3c2CCC3)C1 (configuration not stated),-2,85*,53*,-36,-18,-23
COc1ccc(OCCCCN(C)Cc2ccccc2)cc1,-9,8,8,-4,-1,-8
CN(C)C1(CNC(=O)Nc2ccccc2)CCCCC1,-8,-9,4,2,-5,7
CCn1nc(C)c([N+](=O)[O-])c1C(=O)NNC(=O)c1ccc(Cl)cc1,-2,-27,-3,20*,2,18
CCc1ccc(CN2CCC(n3nccc3NC(=O)c3ccccc3Cl)CC2)cc1,28*,-16,15,-5,4,6
COc1ccccc1C1C=C(c2ccccc2)Nc2nnnn21 (configuration not stated),-6,-10,2,2,1,9
COc1ccc(N=Cc2oc3ccc4ccccc4c3c2O)cc1,11,16,19,-20,47*,-3
Cc1cccc(C)c1-n1nnnc1C(c1cc2ccccc2o1)N1CCN(C/C=C/c2ccccc2)CC1 (configuration not stated),-4,56*,5,-19,0,-25
Cc1ccccc1-c1noc(N)c1C#N,-7,-14,-8,25*,-2,7
CC(C)Oc1cccc(C(=O)NC(=S)Nc2ccc(N3CCN(C)CC3)cc2)c1,-4,99*,15,-36,-19,-27
Cc1ccccc1-n1c(-c2ccc(Br)o2)n[nH]c1=S,-4,-9,7,3,-2,6
COc1ccc(C(=O)CC(=O)C(=O)Nc2cc(OC)c(OC)c(OC)c2)cc1,-4,15,8,-2,-1,-6
COc1cc(NC(=O)CCCN2C(=O)NC(C)(C)C2=O)cc(OC)c1,-2,-5,-3,2,5,1
CCOC(=O)CSc1nc(NC#N)nc(N(CC)CC)n1,-4,-10,-18,19*,0,1
SMILES,CHRM1 agonist,M1 antag,M5 antag,M5 PAM,CHRM5 agonist,CHRM1 PAM
CCOC(=O)C1(Cc2cccc(OC)c2)CCN(C/C=C/c2ccc(OC)cc2)CC1,-13,33*,5,-9,-3,-30
COCCCNC(=O)Cc1coc2ccc3ccccc3c12,-6,-5,5,7,3,7
O=C(COC(=O)c1cc(=O)[nH]c2ccccc12)Nc1ccc(F)cc1F,-2,-11,3,8,-1,2
COc1ccc(C2CC(=O)C(C=NCCO)=C(O)C2)cc1OC (configuration not stated),1,-23,-8,4,1,7
COc1ccc(-n2nc3c(N4CCC(C(=O)NCc5ccccc5C)CC4)nnc(C)c3c2C)cc1,-14,13,-4,4,-10,-26
CCOC(=O)CCNCc1ccc(F)cc1,-2,40*,4,-2,-3,-10
CN(C)CCOc1ccccc1-c1ccccc1,-6,45*,19,-19,-7,-21
CC(C)(C)c1ccc(Cn2nc(CC(=O)O)c3ccccc3c2=O)cc1,-9,-7,-22,21*,3,15
O=C(NCCCN1CCOCC1)c1ccc(Sc2ccccc2Cl)c([N+](=O)[O-])c1,-11,31*,1,-5,-4,-26
COc1ccc(CN2CCC(Oc3ccc(C(=O)N4CCCC4)cc3)CC2)c(F)c1,-6,61*,10,-8,-8,-23
O=C(c1cccs1)N1CCN=C1SCc1ccc(Cl)cc1,-3,7,4,6,-2,1
Cc1ccc(C(=O)CSc2nc3cc(S(=O)(=O)N4CCOCC4)ccc3o2)cc1,2,-37,-11,19*,0,7
Cc1ccc(S(=O)(=O)Nc2ccc3cn[nH]c3c2)c(C)c1,7,-5,4,-5,12,6
